In ChEMBL document CHEMBL4477200, “Design, Synthesis, and Preclinical Evaluation of 4-Substituted-5-methyl-furo[2,3-d]pyrimidines as Microtubule Targeting Agents That Are Effective against Multidrug Resistant Cancer Cells” (J Med Chem, 2016):
Activity calls are given as the source filed them. The rule behind the calls is not given here.

Experiments:
Tubulin (Bos taurus) = Tubulin (Bos taurus) (UniProt Q6B856+Q862L2+Q862F3); experiment: Inhibition of [3H]colchicine binding to tubulin in bovine brain homogenate at 5 uM incubated for 10 mins by DEAE-cellulose filter assay; format: tissue-based
MDA-MB-468 = experiment: Cytotoxicity against human MDA-MB-468 cells assessed as growth inhibition after 48 hrs by SRB assay; format: functional; conditions: MDA-MB-468, 48 h
EKVX = experiment: Cytotoxicity against human EKVX cells assessed as growth inhibition after 48 hrs by SRB assay; format: functional
HL-60(TB) = experiment: Cytotoxicity against human HL-60(TB) cells assessed as growth inhibition after 48 hrs by SRB assay; format: functional; conditions: HL-60, 48 h
SK-OV-3 = experiment: Cytotoxicity against human SKOV3 cells assessed as growth inhibition after 48 hrs by SRB assay; format: functional, cell-based; conditions: SK-OV-3, 48 h
Method in brief: (§1)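 SRB assay; IC50 is the mean of three independent experiments, each run in triplicate. Cells were kept at 37 °C under 5% CO2. HeLa and SK-OV-3 lines (parental and MDR1-M6/6) were grown in Basal Medium Eagle with 10% FBS, 1% GlutaMAX and 50 µg/mL gentamycin. HeLa WTβIII was grown in DMEM with 10% FBS.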

CAKI-1 = experiment: Cytotoxicity against human Caki1 cells assessed as growth inhibition after 48 hrs by SRB assay; format: functional; conditions: CAKI-1, 48 h
MCF7 = experiment: Cytotoxicity against human MCF7 cells assessed as growth inhibition after 48 hrs by SRB assay; format: functional; conditions: MCF7, 48 h
HeLa [1] = experiment: Antiproliferative activity against human HeLa cells after 48 hrs by SRB assay; format: functional, cell-based; method in brief: as §1
NCI-H460 = experiment: Cytotoxicity against human NCI-H460 cells assessed as growth inhibition after 48 hrs by SRB assay; format: functional; conditions: NCI-H460, 48 h
NCI/ADR-RES = experiment: Cytotoxicity against human NCI-ADR-RES cells assessed as growth inhibition after 48 hrs by SRB assay; format: functional
COLO 205 = experiment: Cytotoxicity against human COLO205 cells assessed as growth inhibition after 48 hrs by SRB assay; format: functional; conditions: COLO 205, 48 h
MDA-MB-435 = experiment: Antitumor activity against human MDA-MB-435 cells xenografted in nude mouse assessed as tumor growth inhibition at 60 mg/kg, ip dosed on day 0 to 2 and 50 mg/kg, ip on day 8 relative to control
A498 = experiment: Cytotoxicity against human A498 cells assessed as growth inhibition after 48 hrs by SRB assay; format: functional; conditions: A498, 48 h
NCI-H322M = experiment: Cytotoxicity against human NCI-H322M cells assessed as growth inhibition after 48 hrs by SRB assay; format: functional
CCRF-CEM = experiment: Cytotoxicity against human CCRF-CEM cells assessed as growth inhibition after 48 hrs by SRB assay; format: functional
OVCAR-3 = experiment: Cytotoxicity against human OVCAR3 cells assessed as growth inhibition after 48 hrs by SRB assay; format: functional; conditions: OVCAR-3, 48 h
TK-10 = experiment: Cytotoxicity against human TK10 cells assessed as growth inhibition after 48 hrs by SRB assay; format: functional; conditions: TK-10, 48 h
OVCAR-5 = experiment: Cytotoxicity against human OVCAR5 cells assessed as growth inhibition after 48 hrs by SRB assay; format: functional; conditions: OVCAR-5, 48 h
LOX IMVI = experiment: Cytotoxicity against human LOXIMVI cells assessed as growth inhibition after 48 hrs by SRB assay; format: functional
Tubulin (Homo sapiens) = Tubulin (Homo sapiens) (UniProt P68371+Q9H4B7+P0DPH7+P68366+Q13509+Q71U36+P04350+Q3ZCM7+P07437+P68363+Q9BQE3+Q6PEY2+Q13885+Q9BVA1+Q9BUF5); experiment: Induction of microtubule disruption in human HeLa cells assessed as multipolarization of spindle at 5 times IC50 incubated for 18 hrs by indirect immunofluorescence analysis relative to vehicle-treated control; format: cell-based
Method in brief: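 Mitotic spindles and microtubules were imaged by indirect immunofluorescence with a β-tubulin antibody and compared with vehicle-treated cells.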

A549 = experiment: Cytotoxicity against human A549 cells assessed as growth inhibition after 48 hrs by SRB assay; format: functional; conditions: A549, 48 h
HeLa [2] = experiment: Cell cycle arrest in human HeLa cells assessed as accumulation at G2/M phase at 5 times IC50 after 18 hrs by flow cytometry (reference value: 17.11 +/- 1.09%); format: functional
HCT-116 = experiment: Cytotoxicity against human HCT116 cells assessed as growth inhibition after 48 hrs by SRB assay; format: functional; conditions: HCT-116, 48 h
SF-539 = experiment: Cytotoxicity against human SF539 cells assessed as growth inhibition after 48 hrs by SRB assay; format: functional; conditions: SF-539, 48 h
OVCAR-4 = experiment: Cytotoxicity against human OVCAR4 cells assessed as growth inhibition after 48 hrs by SRB assay; format: functional; conditions: OVCAR-4, 48 h
Tubulin = Tubulin (Bos taurus, UniProt Q6B856+Q862L2+Q862F3); experiment: Inhibition of tubulin assembly in bovine brain […] assessed as reduction in turbidity increase preincubated for 15 mins followed by GTP addition measured for 20 mins by spectrophotometric analysis
Method in brief: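 Purified bovine brain tubulin, 1.0 mg/mL (10 µM), was preincubated 15 min at 30 °C in 0.8 M monosodium glutamate (pH 6.6) with compound and 4% DMSO. Mixtures were chilled and 0.4 mM GTP added. Turbidity was followed for 20 min at 30 °C. IC50 is the concentration halving the turbidity increase, interpolated between tested concentrations.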

MDA-MB-231 = experiment: Cytotoxicity against human MDA-MB-231 cells assessed as growth inhibition after 48 hrs by SRB assay; format: functional; conditions: MDA-MB-231, 48 h

COc1ccc(N(C)c2ncnc3occ(C)c23)cc1
inhibition (Tubulin (Bos taurus)): 96% | GI50 (MDA-MB-468): < 10 nM | GI50 (EKVX): < 10 nM | GI50 (HL-60(TB)): < 10 nM | GI50 (SK-OV-3): < 10 nM | IC50 (SK-OV-3): 7.7 nM | GI50 (CAKI-1): < 10 nM | GI50 (MCF7): < 10 nM | IC50 (HeLa [1]): 9.5 nM | GI50 (NCI-H460): < 10 nM | GI50 (NCI/ADR-RES): < 10 nM | GI50 (COLO 205): < 10 nM | TGI (MDA-MB-435): Active | GI50 (A498): < 10 nM | GI50 (NCI-H322M): > 100000 nM | GI50 (CCRF-CEM): < 10 nM | GI50 (OVCAR-3): < 10 nM | GI50 (TK-10): 75.3 nM | GI50 (OVCAR-5): 12.8 nM | GI50 (LOX IMVI): < 10 nM | Activity (Tubulin (Homo sapiens)): Active | GI50 (A549): < 10 nM | Activity (HeLa [2]): 66.99% | GI50 (HCT-116): < 10 nM | GI50 (SF-539): < 10 nM | GI50 (OVCAR-4): < 10 nM | IC50 (Tubulin): 3300 nM | GI50 (MDA-MB-231): < 10 nM
